In data set [1] the target is T1, S1P3 (Homo sapiens, UniProt Q99500). Nature of the data set: Ligand-induced ERK phosphorylation. The class given is cell-based. Particulars: for ERK phosphorylation response: WT S1P3 Jump-In CHO cells. The essentials:
(§1)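 Jump-In TI CHO-K cells carrying N-terminal triple-HA-tagged WT or point-mutant S1P3, stably retargeted and selected 4 weeks with blasticidin 10 μg/mL. Serum-starved 4 h, then exposed 5 min to increasing agonist. For antagonism, 1 uM antagonist was added 15 min beforehand or premixed with agonist. Phospho-p44/42 MAPK (Thr202/Tyr204) measured by sandwich ELISA; EC50 fitted from dose-response curves.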

In data set [2] the target is WT, W256L, and F263L mutant S1P3 (Homo sapiens, UniProt Q99500). Nature of the data set: [33P]S1P radioligand binding and competition, Jump-In CHO cells. Particulars: 0.1 nM [33P]S1P, W256L and F263L Jump-In cell lines (all cell lines). A digest of the protocol:
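Jump-In TI CHO-K cells (5 × 105) stably expressing WT, W256L or F263L S1P3, serum-starved 4 h. Incubated 30 min at 4 °C with 0.1 nM [33P]S1P plus increasing competitor in 20 mM Tris-HCl pH 7.5, NaCl, NaF, EDTA, Na3VO4, 0.5% fatty-acid-free BSA and protease inhibitors. Washed three times cold, lysed in 0.5% SDS, scintillation-counted. Normalized to each line's uncompeted binding (100%).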

The subject of data set [3] is full panel of S1P receptors. Nature of the data set: Profiling against the full panel of S1P receptors. The format is cell-based. Particulars: Supporting Table S3.
The nature of the next data set: Solubility. The class given is physicochemical.
Data set [4] in a line: Stability in biological systems. The class given is in vitro ADME.
Data set [5] concerns panel of 55 GPCRs, ion channels, and transporters. Description: Ricerca profiling panel.
The target in a further data set is R114A mutant S1P3 (Homo sapiens, UniProt Q99500, R114A). Nature of the data set: ERK phosphorylation, R114A mutant S1P3 Jump-In CHO cells. The class given is cell-based. Particulars: R114A mutant vs WT. The essentials:
as §1

The target in the next data set is M98A mutant S1P3 (Homo sapiens, UniProt Q99500, M98A). Nature of the data set: ERK phosphorylation, M98A mutant S1P3 Jump-In CHO cells. The class given is cell-based. A digest of the protocol: as §1
The target in data set [6] is T2, F263L S1P3 (Homo sapiens, UniProt Q99500, F263L). Nature of the data set: ERK phosphorylation, F263L mutant S1P3. The class given is cell-based. Particulars: ERK phosphorylation assay, vs WT. The essentials: as §1
A further data set concerns the target W256L S1P3 (Homo sapiens, UniProt Q99500, W256L). Description: ERK phosphorylation, W256L mutant S1P3. The class given is cell-based. The conditions noted are these: ERK phosphorylation assay, vs WT. A digest of the protocol: as §1
Data set [7] has as its target T2, F263L S1P3. Description: MAPmates multiplex assay pERK1/2. The class given is cell-based.
Data set [8] addresses T1, S1P3. Nature of the data set: Receptor assays coupled to Gi and Gq. The class given is cell-based. Particulars: ERK phosphorylation, calcium flux, β-arrestin, NFAT-β-lactamase assays.
Data set [9] deals with T1, S1P3. Description: S1P3-NFAT β-lactamase reporter. The conditions noted are these: S1P3-CHO cells, calcium flux dependent β-lactamase assay. The class given is cell-based. The essentials: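 CHO cells stably expressing human S1P3 and an NFAT-β-lactamase reporter, plated at 1 × 10^6/mL in phenol red-free DMEM with 0.5% charcoal/dextran FBS and held overnight at 37°C, 5% CO2. S1P dilution series plus six fixed allosteric-agonist levels (EC0–EC80), single-agonist controls, 4 h at 37°C. β-Lactamase FRET substrate with probenecid added, 2 h at room temperature. Read at ex 405 / em 535 and 460 nm. Mean ± SEM.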

In a further data set the test system is S1P1. Particulars: read-out: S1P1 EC50; in vitro; cited from earlier work.
For a further data set, the system named is S1P2. The conditions noted are these: read-out: S1P2 EC50; in vitro; cited from earlier work.
The next data set relates to S1P4. The conditions noted are these: read-out: S1P4 EC50; in vitro; cited from earlier work.
The test system of another data set is S1P5. Particulars: read-out: S1P5 EC50; in vitro; cited from earlier work.
Where [10] appears, read: ERK phosphorylation, SPM-242 at 1 uM.

pEC50: −log10 of the molar value.

T2 sequence (Q99500 whole entry F263L): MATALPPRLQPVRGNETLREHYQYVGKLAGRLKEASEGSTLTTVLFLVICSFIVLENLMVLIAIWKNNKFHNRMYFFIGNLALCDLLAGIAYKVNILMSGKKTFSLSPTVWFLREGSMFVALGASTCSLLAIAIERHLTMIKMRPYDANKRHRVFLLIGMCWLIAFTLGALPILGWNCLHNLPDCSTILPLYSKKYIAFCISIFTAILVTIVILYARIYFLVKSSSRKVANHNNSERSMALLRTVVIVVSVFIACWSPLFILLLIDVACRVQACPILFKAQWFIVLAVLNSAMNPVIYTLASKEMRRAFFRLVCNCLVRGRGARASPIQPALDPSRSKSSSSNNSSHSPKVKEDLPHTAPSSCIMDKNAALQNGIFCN
WT, W256L, and F263L mutant S1P3, sequence (Q99500 whole entry W256L/F263L): as the sequence (Q99500 whole entry F263L) above, with W256L counted along it
T1 sequence (Q99500 whole entry): as the sequence (Q99500 whole entry F263L) above, with L263F counted along it
R114A mutant S1P3, sequence (Q99500 whole entry R114A): as the sequence (Q99500 whole entry F263L) above, with R114A, L263F counted along it
W256L S1P3, sequence (Q99500 whole entry W256L): as the sequence (Q99500 whole entry F263L) above, with W256L, L263F counted along it
M98A mutant S1P3, sequence (Q99500 whole entry M98A): as the sequence (Q99500 whole entry F263L) above, with M98A, L263F counted along it

For `NC(CO)(CCc1ccc(Sc2cccc(O)c2)cc1Cl)COP(=O)(O)O` (single isomer, unassigned; (+)) [SPM-242, (+)-2-amino-4-(2-chloro-4-((3-hydroxyphenyl)thio)phenyl)-2-(hydroxymethyl)butyl dihydrogen phosphate], at S1P3 [1] (setting [10]), the “right-shift of the concentration response curve of S1P” value is 152 fold and the “shift of the concentration response curve of CYM-5541” value is reported as 6 fold. Further, the “competition for [33P]S1P binding” value in [2] is “reversed [^33P]S1P binding competitively in a dose dependent manner”. For the same molecule, the “selectivity among S1P receptors” value in data set [3] is listed as “selective for S1P3”. The solubility result in the data set “Solubility” was “low solubility”. Moreover, in data set [4], the “stability of phosphate-ester bond” value is “extremely labile”.
Regarding `O=C(c1cc(C2CC2)on1)N(C1CCCCC1)C1CCCCC1` [CYM-5541, N,N-dicyclohexyl(5-cyclopropylisoxazol-3-yl)carboxamide], the ERK phosphorylation response result was “agonist dose-dependent ERK phosphorylation” on S1P3 [1]; “comparable for WT and R114A” at R114A mutant S1P3; “agonist dose-dependent ERK phosphorylation” on M98A mutant S1P3. Besides, at S1P3 [1] (WT S1P3 Jump-In stable CHO cells), the “agonist efficacy: maximum level of ERK phosphorylation compared with S1P” value was “full agonist”. Besides, the “activity in Ricerca profiling panel” value in [5] is recorded as “no significant activities”. For the same molecule, in data set [2], the “competition for [33P]S1P binding” value was “unable to compete”. The “effect of F263L mutation on ligand-induced receptor activation” value on F263L S1P3 [6] was “shifted CYM-5541-induced receptor activation”. Besides, the “effect of W256L mutation on ligand-induced receptor activation” value at W256L S1P3 is on record as “did not affect”. Moreover, the “receptor activation (pERK1/2) compared to WT S1P3” value on F263L S1P3 [7] was “significantly diminished receptor activation”. Besides, the “signalling bias compared to S1P” value on S1P3 [8] is listed as “no such differences were observed”. Besides, the “response on co-application of S1P and CYM-5541” value on S1P3 [9] is “additive and no synergy was observed”. For the same molecule, in “Solubility”, the solubility entry is given as “low solubility”. The negative-log EC50 (pEC50) in the data set with S1P1 is less than 5.00; in the data set with S1P2 it was less than 4.30; in the data set with S1P4, less than 4.30; in the data set with S1P5 it was less than 4.60.
For the molecule `CCCCCCCCCCCCC/C=C/[C@@H](O)[C@@H](N)COP(=O)(O)O` [S1P, Sphingosine 1-phosphate, reference compound], the ERK phosphorylation response entry at S1P3 [1] is reported as “agonist dose-dependent ERK phosphorylation”; on R114A mutant S1P3, “unable to respond”; at M98A mutant S1P3 it was “agonist dose-dependent ERK phosphorylation”. In addition, in data set [2], the “competition for [33P]S1P binding” value is on record as “competitively reversed in a dose dependent manner”. In addition, the “effect of F263L mutation on ligand-induced receptor activation” value on F263L S1P3 [6] is “not S1P-induced activation”. Besides, the “effect of W256L mutation on ligand-induced receptor activation” value on W256L S1P3 is recorded as “did not affect”.
